Results reported in ChEMBL document CHEMBL4689842, “EUbOPEN Chemogenomics Library wave 1” (2021).

Tests used:
Assay type in all cases: toxicity, cell-based
HEK-293T = assay: Incucyte cell viability with HEK293T; conditions: human, 10 µM, compound concentration 10 uM; also: filed as whole numbers so only -1 and 0 and 1 occur
U2OS [1] = assay: Multiplex assay against U2OS; conditions: human
In short: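 With compound added, live cells were imaged on a CQ1 microscope at 37°C and 5% CO2; staining with Hoechst33342, BioTracker Green Microtubule Cytoskeleton Dye, MitoTracker Red and Annexin V Alexa Fluor 680 had been done at seeding. The CellPathfinder machine-learning gating scheme split cells into Hoechst high-intensity objects or normal cells, normal cells into healthy, pyknosed or fragmented nuclei, and pyknosed cells into mitotic or apoptotic. The tubulin, mitochondrial-mass and membrane-permeability phenotypes are per cents of healthy-nucleus cells.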

Fibroblast = assay: Incucyte cell viability with human fibroblast; conditions: 10 µM, compound concentration 10 uM; also: filed as whole numbers so only -1 and 0 and 1 occur
U2OS [2] = assay: Incucyte cell viability with U2OS; conditions: human, 10 µM, compound concentration 10 uM; also: filed as whole numbers so only -1 and 0 and 1 occur
[3] = 0 h, replicate number 1, timepoint 0 hours
[4] = 6 h, replicate number 1, timepoint 6 hours
[5] = 12 h, replicate number 1, timepoint 12 hours
[6] = 18 h, replicate number 1, timepoint 18 hours
[7] = 24 h, replicate number 1, timepoint 24 hours
[8] = 12 h, 1 µM, compound concentration 1 uM, replicate 1
[9] = 12 h, 1 µM, compound concentration 1 uM, replicate 2
[10] = 12 h, 10 µM, compound concentration 10 uM, replicate 1
[11] = 12 h, 10 µM, compound concentration 10 uM, replicate 2
[12] = 24 h, 1 µM, compound concentration 1 uM, replicate 1
[13] = 24 h, 1 µM, compound concentration 1 uM, replicate 2
[14] = 24 h, 10 µM, compound concentration 10 uM, replicate 1
[15] = 24 h, 10 µM, compound concentration 10 uM, replicate 2

Compound: CCOc1cc2ncc(C#N)c(Nc3ccc(OCc4cccc(F)c4)c(Cl)c3)c2cc1NC(=O)/C=C/CN(C)C [HKI-357]
- Growth Rate (HEK-293T; [3]): 0
- Growth Rate (HEK-293T; [4]): 0
- Growth Rate (HEK-293T; [5]): 0
- Growth Rate (HEK-293T; [6]): 0
- Growth Rate (HEK-293T; [7]): 0
- Population Apoptotic (%) (U2OS [1]; [8]): 58%
- Population Fragmented Nuclei (%) (U2OS [1]; [8]): 5%
- Population Healthy Nuclei (%) (U2OS [1]; [8]): 86%
- Population Hoechst High Intensity Objects (%) (U2OS [1]; [8]): 1%
- Population Membrane Permeable-Phenotype (%) (U2OS [1]; [8]): 21%
- Population Mitochondria Different-Phenotype (%) (U2OS [1]; [8]): 12%
- Population Mitotic Cells (%) (U2OS [1]; [8]): 41%
- Population Normal (%) (U2OS [1]; [8]): 98%
- Population Pyknosed Nuclei (%) (U2OS [1]; [8]): 8%
- Population Tubulin-Different-Phenotype (%) (U2OS [1]; [8]): 14%
- Total Cell Count (U2OS [1]; [8]): 156
- Population Apoptotic (%) (U2OS [1]; [9]): 25%
- Population Fragmented Nuclei (%) (U2OS [1]; [9]): 11%
- Population Healthy Nuclei (%) (U2OS [1]; [9]): 84%
- Population Hoechst High Intensity Objects (%) (U2OS [1]; [9]): 16%
- Population Membrane Permeable-Phenotype (%) (U2OS [1]; [9]): 19%
- Population Mitochondria Different-Phenotype (%) (U2OS [1]; [9]): 25%
- Population Mitotic Cells (%) (U2OS [1]; [9]): 75%
- Population Normal (%) (U2OS [1]; [9]): 83%
- Population Pyknosed Nuclei (%) (U2OS [1]; [9]): 4%
- Population Tubulin-Different-Phenotype (%) (U2OS [1]; [9]): 21%
- Total Cell Count (U2OS [1]; [9]): 141
- Population Apoptotic (%) (U2OS [1]; [10]): 56%
- Population Fragmented Nuclei (%) (U2OS [1]; [10]): 13%
- Population Healthy Nuclei (%) (U2OS [1]; [10]): 69%
- Population Hoechst High Intensity Objects (%) (U2OS [1]; [10]): 5%
- Population Membrane Permeable-Phenotype (%) (U2OS [1]; [10]): 43%
- Population Mitochondria Different-Phenotype (%) (U2OS [1]; [10]): 33%
- Population Mitotic Cells (%) (U2OS [1]; [10]): 43%
- Population Normal (%) (U2OS [1]; [10]): 94%
- Population Pyknosed Nuclei (%) (U2OS [1]; [10]): 16%
- Population Tubulin-Different-Phenotype (%) (U2OS [1]; [10]): 95%
- Total Cell Count (U2OS [1]; [10]): 210
- Population Apoptotic (%) (U2OS [1]; [11]): 69%
- Population Fragmented Nuclei (%) (U2OS [1]; [11]): 20%
- Population Healthy Nuclei (%) (U2OS [1]; [11]): 65%
- Population Hoechst High Intensity Objects (%) (U2OS [1]; [11]): 12%
- Population Membrane Permeable-Phenotype (%) (U2OS [1]; [11]): 31%
- Population Mitochondria Different-Phenotype (%) (U2OS [1]; [11]): 39%
- Population Mitotic Cells (%) (U2OS [1]; [11]): 30%
- Population Normal (%) (U2OS [1]; [11]): 87%
- Population Pyknosed Nuclei (%) (U2OS [1]; [11]): 13%
- Population Tubulin-Different-Phenotype (%) (U2OS [1]; [11]): 88%
- Total Cell Count (U2OS [1]; [11]): 119
- Population Apoptotic (%) (U2OS [1]; [12]): 32%
- Population Fragmented Nuclei (%) (U2OS [1]; [12]): 7%
- Population Healthy Nuclei (%) (U2OS [1]; [12]): 82%
- Population Hoechst High Intensity Objects (%) (U2OS [1]; [12]): 2%
- Population Membrane Permeable-Phenotype (%) (U2OS [1]; [12]): 23%
- Population Mitochondria Different-Phenotype (%) (U2OS [1]; [12]): 16%
- Population Mitotic Cells (%) (U2OS [1]; [12]): 67%
- Population Normal (%) (U2OS [1]; [12]): 97%
- Population Pyknosed Nuclei (%) (U2OS [1]; [12]): 10%
- Population Tubulin-Different-Phenotype (%) (U2OS [1]; [12]): 17%
- Total Cell Count (U2OS [1]; [12]): 172
- Population Apoptotic (%) (U2OS [1]; [13]): 45%
- Population Fragmented Nuclei (%) (U2OS [1]; [13]): 9%
- Population Hoechst High Intensity Objects (%) (U2OS [1]; [13]): 7%
- Population Membrane Permeable-Phenotype (%) (U2OS [1]; [13]): 10%
- Population Mitochondria Different-Phenotype (%) (U2OS [1]; [13]): 23%
- Population Mitotic Cells (%) (U2OS [1]; [13]): 54%
- Population Normal (%) (U2OS [1]; [13]): 92%
- Population Pyknosed Nuclei (%) (U2OS [1]; [13]): 8%
- Population Tubulin-Different-Phenotype (%) (U2OS [1]; [13]): 27%
- Total Cell Count (U2OS [1]; [13]): 154
- Population Apoptotic (%) (U2OS [1]; [14]): 84%
- Population Fragmented Nuclei (%) (U2OS [1]; [14]): 8%
- Population Healthy Nuclei (%) (U2OS [1]; [14]): 68%
- Population Hoechst High Intensity Objects (%) (U2OS [1]; [14]): 4%
- Population Membrane Permeable-Phenotype (%) (U2OS [1]; [14]): 32%
- Population Mitochondria Different-Phenotype (%) (U2OS [1]; [14]): 58%
- Population Mitotic Cells (%) (U2OS [1]; [14]): 15%
- Population Normal (%) (U2OS [1]; [14]): 95%
- Population Pyknosed Nuclei (%) (U2OS [1]; [14]): 23%
- Population Tubulin-Different-Phenotype (%) (U2OS [1]; [14]): 81%
- Total Cell Count (U2OS [1]; [14]): 272
- Population Apoptotic (%) (U2OS [1]; [15]): 86%
- Population Healthy Nuclei (%) (U2OS [1]; [15]): 74%
- Population Hoechst High Intensity Objects (%) (U2OS [1]; [15]): 12%
- Population Membrane Permeable-Phenotype (%) (U2OS [1]; [15]): 23%
- Population Mitochondria Different-Phenotype (%) (U2OS [1]; [15]): 69%
- Population Mitotic Cells (%) (U2OS [1]; [15]): 13%
- Population Normal (%) (U2OS [1]; [15]): 87%
- Population Pyknosed Nuclei (%) (U2OS [1]; [15]): 17%
- Population Tubulin-Different-Phenotype (%) (U2OS [1]; [15]): 84%
- Total Cell Count (U2OS [1]; [15]): 141
- Growth Rate (Fibroblast; [3]): 0
- Growth Rate (Fibroblast; [4]): 0
- Growth Rate (Fibroblast; [5]): 0
- Growth Rate (Fibroblast; [6]): 0
- Growth Rate (Fibroblast; [7]): 0
- Growth Rate (U2OS [2]; 0 h, replicate number 2, timepoint 0 hours): 0
- Growth Rate (U2OS [2]; [4]): 0
- Growth Rate (U2OS [2]; [5]): 0
- Growth Rate (U2OS [2]; [6]): 0
- Growth Rate (U2OS [2]; [7]): 0
